In data set [1] the target is Mitogen-activated protein kinase kinase kinase kinase 4 (Homo sapiens) (UniProt O95819). Briefly: Binding affinity to wild-type human partial length MAP4K4 (M1 to R310 residues) expressed in bacterial expression system assessed as remaining unbound target protein level at 1000 nM by Kinomescan method relative to control. In short, it runs like this:
(§1)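 KINOMEscan binding panel of 468 kinases/mutants. Inhibitor was tested at a single concentration of 1 μM. Binding is reported as percent of control, defined relative to a DMSO control.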

The target in data set [2] is Tyrosine-protein kinase Yes (Homo sapiens) (UniProt P07947). Briefly: Binding affinity to wild-type human partial length YES (T257 to L543 residues) expressed in bacterial expression system assessed as remaining unbound target protein level at 1000 nM by Kinomescan method relative to control.
In the next data set the target is CDK3/Cyclin E (Homo sapiens, UniProt Q00526). In words: Inhibition of recombinant GST-tagged human CDK3/cyclin E1. In kind it is protein-complex assay.
Another data set deals with A-431. Briefly: Antiproliferative activity against human A431 cells after 72 hrs by Celltiter-Glo assay. The conditions noted are these: A-431, 72 h. In kind it is functional. An outline of the steps: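 Cells seeded at 3000/well in 96-well plates, exposed to serially diluted compound for 72 h at 37 °C, 5% CO2. Viability read by CellTiter-Glo luminescence and normalized to DMSO control. GI50 derived from curve fit, mean of three independent measurements. Culture media: DMEM/10% FBS for adherent lines; IMDM for MV4-11 and MEC-1/2; RPMI 1640 for suspension lines and CHL.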
A general note: In ATP-based viability assays light output follows the ATP content of the culture.

In data set [3] the target is Cyclin-dependent kinase 15 (Homo sapiens) (UniProt Q96Q40). Briefly: Binding affinity to wild-type human full length PFTAIRE2 (M1 to W384 residues) expressed in bacterial expression system assessed as remaining unbound target protein level at 1000 nM by Kinomescan method relative to control. An outline of the steps: (§2)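 KINOMEscan competition binding profile across a panel of 468 kinases and mutants, with the inhibitor tested at a single concentration of 1 μM. Binding is reported as percent of control, meaning signal relative to a DMSO control.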

Data set [4] addresses Mitogen-activated protein kinase 12 (Homo sapiens) (UniProt P53778). Briefly: Binding affinity to wild-type human full length p38-gamma (M1 to L367 residues) expressed in mammalian expression system assessed as remaining unbound target protein level at 1000 nM by Kinomescan method relative to control. In short, it runs like this: as §2
Data set [5] has as its target Myosin light chain kinase 2, skeletal/cardiac muscle (Homo sapiens) (UniProt Q9H1R3). In words: Binding affinity to wild-type human partial length MYLK2 (D258 to K570 residues) expressed in bacterial expression system assessed as remaining unbound target protein level at 1000 nM by Kinomescan method relative to control. In short, it runs like this: as §1
The target of data set [6] is Mitogen-activated protein kinase kinase kinase 5 (Homo sapiens) (UniProt Q99683). In words: Binding affinity to wild-type human partial length ASK1 (E648 to S964 residues) expressed in bacterial expression system assessed as remaining unbound target protein level at 1000 nM by Kinomescan method relative to control. In short, it runs like this:
as §2

For data set [7], the target named is Mitogen-activated protein kinase 11 (Homo sapiens) (UniProt Q15759). In words: Binding affinity to wild-type human full length p38-beta (M1 to Q364 residues) expressed in bacterial expression system assessed as remaining unbound target protein level at 1000 nM by Kinomescan method relative to control. An outline of the steps:
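Profiled in a KINOMEscan binding panel with the inhibitor at a single concentration of 1 μM. Binding to each kinase was read out as percent of control, relative to a DMSO control. Strong binders were defined as those with a percent control value below 1.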

Data set [8] concerns the target Dual specificity protein kinase TTK (Homo sapiens) (UniProt P33981). In words: Binding affinity to wild-type human partial length TTK (N505 to V798 residues) expressed in bacterial expression system assessed as remaining unbound target protein level at 1000 nM by Kinomescan method relative to control.
A further data set relates to MV4-11. In words: Induction of apoptosis in human MV4-11 cells assessed as decrease in BCL-2 level up to 3 uM after 2 hrs by immunoblotting analysis. In kind it is functional, cell-based.
Data set [9] can be described thus: MRT (0 to infinity) in beagle dog at 10 mg/kg, po by LC-MS/MS analysis. In kind it is ADME, organism-based, Canis lupus familiaris. The note with it: in vivo.
Data set [10] addresses Tyrosine-protein kinase ABL1 (Homo sapiens) (UniProt P00519). Briefly: Binding affinity to wild-type human phosphorylated ABL1 (S229 to K512 residues) expressed in mammalian expression system assessed as remaining unbound target protein level at 1000 nM by Kinomescan method relative to control.
Data set [11] concerns the target Inhibitor of nuclear factor kappa-B kinase subunit epsilon (Homo sapiens) (UniProt Q14164). Briefly: Binding affinity to wild-type human full length IKK-epsilon (M1 to V716 residues) expressed in mammalian expression system assessed as remaining unbound target protein level at 1000 nM by Kinomescan method relative to control. In short, it runs like this: as §2

Data set [12] has as its target Homeodomain-interacting protein kinase 4 (Homo sapiens) (UniProt Q8NE63). In words: Binding affinity to wild-type human partial length HIPK4 (M1 to V384 residues) expressed in bacterial expression system assessed as remaining unbound target protein level at 1000 nM by Kinomescan method relative to control. In short, it runs like this: as §1
Data set [13] deals with Serine/threonine-protein kinase BRSK2 (Homo sapiens) (UniProt Q8IWQ3). In words: Binding affinity to wild-type human full length BRSK2 (M1 to L674 residues) expressed in bacterial expression system assessed as remaining unbound target protein level at 1000 nM by Kinomescan method relative to control. In short, it runs like this:
(§3)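 Single-point competition binding screen across a panel of 468 kinases and mutants, with the inhibitor at 1 μM. Binding is read out as percent of a DMSO control, and targets below 1 percent control were classed as strong binders.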

The target in data set [14] is Serine/threonine-protein kinase MRCK beta (Homo sapiens) (UniProt Q9Y5S2). Briefly: Binding affinity to wild-type human partial length MRCKB (L56 to S417 residues) expressed in bacterial expression system assessed as remaining unbound target protein level at 1000 nM by Kinomescan method relative to control.
Data set [15] addresses Serine/threonine-protein kinase STK11 (Homo sapiens) (UniProt Q15831). Briefly: Binding affinity to wild-type human full length LKB1 (M1 to Q433 residues) expressed in bacterial expression system assessed as remaining unbound target protein level at 1000 nM by Kinomescan method relative to control. An outline of the steps:
as §3

The target in data set [16] is T1, Cyclin-dependent kinase 9 (Homo sapiens, UniProt P50750). In words: Inhibition of CDK9 in human MV4-11 cells assessed as decrease in RNA polymerase 2 phosphorylation at Ser 2 residues in CTD domain after 2 hrs by immunoblotting analysis. In kind it is cell-based.
Data set [17] has as its target T1, Cyclin-dependent kinase 9. Briefly: Inhibition of CDK9 in human MEC1 cells assessed as decrease in phosphorylation at Thr 186 residues up to 3 uM after 2 hrs by immunoblotting analysis. In kind it is cell-based.
Data set [18] has as its target Cyclin-G-associated kinase (Homo sapiens) (UniProt O14976). In words: Binding affinity to wild-type human partial length GAK (G13 to Y338 residues) expressed in bacterial expression system assessed as remaining unbound target protein level at 1000 nM by Kinomescan method relative to control.
Data set [19] concerns the target Fibroblast growth factor receptor 3 (Homo sapiens) (UniProt P22607). In words: Binding affinity to wild-type human partial length FGFR3 (R442 to S771 residues) expressed in bacterial expression system assessed as remaining unbound target protein level at 1000 nM by Kinomescan method relative to control.

pEC50, pIC50: −log10 of the molar value. Calls of active or inactive are those of the source.

T1 sequence (P50750 whole entry, the tested form may be a part): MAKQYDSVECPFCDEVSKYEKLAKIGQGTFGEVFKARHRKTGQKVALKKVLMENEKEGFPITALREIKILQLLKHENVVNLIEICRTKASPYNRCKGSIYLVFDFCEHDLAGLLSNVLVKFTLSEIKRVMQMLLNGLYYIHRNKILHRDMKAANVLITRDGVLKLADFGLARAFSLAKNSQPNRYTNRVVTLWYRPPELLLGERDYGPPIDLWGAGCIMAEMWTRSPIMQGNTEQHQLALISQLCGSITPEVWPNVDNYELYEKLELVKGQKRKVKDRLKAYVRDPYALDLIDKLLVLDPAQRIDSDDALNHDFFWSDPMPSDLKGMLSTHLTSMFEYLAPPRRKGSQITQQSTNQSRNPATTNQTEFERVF
Chain of Fibroblast growth factor receptor 3 (Homo sapiens) (P22607 23-806 limits assumed): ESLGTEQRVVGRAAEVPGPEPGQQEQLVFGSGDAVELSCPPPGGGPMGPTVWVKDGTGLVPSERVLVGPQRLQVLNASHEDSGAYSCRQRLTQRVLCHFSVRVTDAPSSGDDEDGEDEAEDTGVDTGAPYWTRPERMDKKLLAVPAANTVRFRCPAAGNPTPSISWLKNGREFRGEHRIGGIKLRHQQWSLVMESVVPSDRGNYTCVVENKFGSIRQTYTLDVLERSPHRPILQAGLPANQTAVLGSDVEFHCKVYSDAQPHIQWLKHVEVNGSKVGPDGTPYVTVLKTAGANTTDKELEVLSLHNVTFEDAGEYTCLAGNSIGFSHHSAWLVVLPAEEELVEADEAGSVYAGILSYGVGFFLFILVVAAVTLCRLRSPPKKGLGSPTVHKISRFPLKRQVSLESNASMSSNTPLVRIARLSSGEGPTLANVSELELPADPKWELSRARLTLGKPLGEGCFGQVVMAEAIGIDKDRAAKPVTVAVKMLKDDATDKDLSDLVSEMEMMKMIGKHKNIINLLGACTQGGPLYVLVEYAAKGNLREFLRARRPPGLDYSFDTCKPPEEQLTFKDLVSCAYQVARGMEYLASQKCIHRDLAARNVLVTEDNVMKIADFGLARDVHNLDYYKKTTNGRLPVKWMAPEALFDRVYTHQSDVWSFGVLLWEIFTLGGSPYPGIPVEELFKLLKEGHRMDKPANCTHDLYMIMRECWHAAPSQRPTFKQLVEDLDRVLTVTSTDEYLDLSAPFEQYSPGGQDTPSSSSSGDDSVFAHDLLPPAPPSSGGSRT
Chain of Tyrosine-protein kinase ABL1 (Homo sapiens) (P00519 whole entry, the tested form may be a part): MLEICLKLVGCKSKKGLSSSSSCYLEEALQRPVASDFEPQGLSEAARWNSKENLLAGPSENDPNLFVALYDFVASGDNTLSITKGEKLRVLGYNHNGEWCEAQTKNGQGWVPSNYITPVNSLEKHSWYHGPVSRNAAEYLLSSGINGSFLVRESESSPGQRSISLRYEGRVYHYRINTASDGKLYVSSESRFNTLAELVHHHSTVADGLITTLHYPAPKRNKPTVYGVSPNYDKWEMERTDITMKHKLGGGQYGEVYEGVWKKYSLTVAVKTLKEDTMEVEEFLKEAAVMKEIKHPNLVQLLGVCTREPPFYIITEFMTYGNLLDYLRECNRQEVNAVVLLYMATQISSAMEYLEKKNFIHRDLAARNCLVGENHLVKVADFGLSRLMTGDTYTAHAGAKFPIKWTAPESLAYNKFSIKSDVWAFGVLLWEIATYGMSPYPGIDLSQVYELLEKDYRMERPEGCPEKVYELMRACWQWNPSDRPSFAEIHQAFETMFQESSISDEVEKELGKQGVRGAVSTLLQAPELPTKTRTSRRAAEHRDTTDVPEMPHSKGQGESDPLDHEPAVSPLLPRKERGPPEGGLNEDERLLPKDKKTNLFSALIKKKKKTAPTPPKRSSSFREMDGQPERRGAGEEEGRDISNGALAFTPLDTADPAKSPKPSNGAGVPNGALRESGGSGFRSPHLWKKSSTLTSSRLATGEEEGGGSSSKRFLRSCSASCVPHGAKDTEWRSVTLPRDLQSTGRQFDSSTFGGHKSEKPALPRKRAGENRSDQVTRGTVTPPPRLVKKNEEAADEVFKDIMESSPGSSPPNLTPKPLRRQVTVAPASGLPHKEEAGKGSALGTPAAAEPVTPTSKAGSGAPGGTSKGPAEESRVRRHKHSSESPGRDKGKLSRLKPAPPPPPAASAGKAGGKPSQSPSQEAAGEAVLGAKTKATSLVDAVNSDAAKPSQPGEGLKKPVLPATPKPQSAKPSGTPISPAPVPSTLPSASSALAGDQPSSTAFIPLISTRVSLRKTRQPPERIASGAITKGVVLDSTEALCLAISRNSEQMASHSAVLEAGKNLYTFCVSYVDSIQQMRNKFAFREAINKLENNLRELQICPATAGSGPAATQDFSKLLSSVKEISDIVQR
Chain of Cyclin-dependent kinase 15 (Homo sapiens) (Q96Q40 whole entry, the tested form may be a part): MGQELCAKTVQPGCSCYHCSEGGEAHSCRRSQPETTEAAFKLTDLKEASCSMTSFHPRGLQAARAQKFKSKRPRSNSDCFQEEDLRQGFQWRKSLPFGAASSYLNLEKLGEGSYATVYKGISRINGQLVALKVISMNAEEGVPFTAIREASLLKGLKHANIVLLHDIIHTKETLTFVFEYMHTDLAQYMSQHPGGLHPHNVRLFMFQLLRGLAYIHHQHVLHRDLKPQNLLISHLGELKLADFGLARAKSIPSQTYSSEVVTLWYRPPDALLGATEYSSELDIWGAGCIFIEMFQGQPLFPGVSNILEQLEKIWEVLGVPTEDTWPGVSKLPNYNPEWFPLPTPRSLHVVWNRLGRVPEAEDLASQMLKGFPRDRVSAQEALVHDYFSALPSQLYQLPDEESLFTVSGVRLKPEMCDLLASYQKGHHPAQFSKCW
Chain of Serine/threonine-protein kinase STK11 (Homo sapiens) (Q15831 whole entry, the tested form may be a part): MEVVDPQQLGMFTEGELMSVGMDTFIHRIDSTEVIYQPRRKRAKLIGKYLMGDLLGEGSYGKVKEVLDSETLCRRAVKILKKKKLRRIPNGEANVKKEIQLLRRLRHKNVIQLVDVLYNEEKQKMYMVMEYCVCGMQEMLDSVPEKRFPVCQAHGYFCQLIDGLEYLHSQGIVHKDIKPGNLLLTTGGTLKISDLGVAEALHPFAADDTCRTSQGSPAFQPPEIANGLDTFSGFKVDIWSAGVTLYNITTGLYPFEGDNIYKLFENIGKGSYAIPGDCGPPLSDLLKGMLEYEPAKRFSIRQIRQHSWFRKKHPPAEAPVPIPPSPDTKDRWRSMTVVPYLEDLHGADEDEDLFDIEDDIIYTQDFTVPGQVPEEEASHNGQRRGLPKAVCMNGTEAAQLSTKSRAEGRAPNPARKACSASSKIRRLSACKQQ
Chain of Mitogen-activated protein kinase kinase kinase 5 (Homo sapiens) (Q99683 whole entry, the tested form may be a part): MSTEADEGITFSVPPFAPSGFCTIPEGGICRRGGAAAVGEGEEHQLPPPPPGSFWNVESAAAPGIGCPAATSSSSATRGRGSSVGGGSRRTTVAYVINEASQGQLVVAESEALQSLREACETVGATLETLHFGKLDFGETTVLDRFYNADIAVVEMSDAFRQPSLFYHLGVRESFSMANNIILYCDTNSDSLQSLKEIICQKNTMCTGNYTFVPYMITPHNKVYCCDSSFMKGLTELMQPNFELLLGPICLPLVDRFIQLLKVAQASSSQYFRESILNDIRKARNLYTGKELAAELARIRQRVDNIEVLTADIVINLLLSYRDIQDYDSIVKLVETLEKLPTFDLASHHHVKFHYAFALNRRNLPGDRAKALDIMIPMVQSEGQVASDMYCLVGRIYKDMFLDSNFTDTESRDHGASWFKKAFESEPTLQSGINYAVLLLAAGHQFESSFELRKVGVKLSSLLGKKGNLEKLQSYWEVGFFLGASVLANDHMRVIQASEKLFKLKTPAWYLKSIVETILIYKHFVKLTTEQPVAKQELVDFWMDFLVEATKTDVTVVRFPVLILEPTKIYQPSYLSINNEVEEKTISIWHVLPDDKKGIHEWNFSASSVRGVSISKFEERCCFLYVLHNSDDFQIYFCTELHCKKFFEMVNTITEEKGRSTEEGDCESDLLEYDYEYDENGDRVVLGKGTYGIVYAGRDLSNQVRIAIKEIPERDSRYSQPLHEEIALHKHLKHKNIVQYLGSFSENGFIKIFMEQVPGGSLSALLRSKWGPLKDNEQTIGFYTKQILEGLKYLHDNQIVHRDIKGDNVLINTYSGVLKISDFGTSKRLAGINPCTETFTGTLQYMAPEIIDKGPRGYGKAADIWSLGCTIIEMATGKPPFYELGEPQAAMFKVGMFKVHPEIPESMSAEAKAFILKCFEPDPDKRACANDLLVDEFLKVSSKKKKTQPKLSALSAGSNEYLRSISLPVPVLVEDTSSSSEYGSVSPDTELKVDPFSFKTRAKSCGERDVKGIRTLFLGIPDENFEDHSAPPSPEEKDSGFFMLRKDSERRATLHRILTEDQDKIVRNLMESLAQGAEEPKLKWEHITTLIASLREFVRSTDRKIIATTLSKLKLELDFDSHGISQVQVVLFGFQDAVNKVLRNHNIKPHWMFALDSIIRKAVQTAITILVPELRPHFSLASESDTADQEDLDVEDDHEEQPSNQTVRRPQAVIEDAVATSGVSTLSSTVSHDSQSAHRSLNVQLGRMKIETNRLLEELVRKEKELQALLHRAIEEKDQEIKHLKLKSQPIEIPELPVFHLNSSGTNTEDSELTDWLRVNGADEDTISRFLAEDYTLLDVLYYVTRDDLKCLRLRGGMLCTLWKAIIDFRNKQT
Chain of Mitogen-activated protein kinase 11 (Homo sapiens) (Q15759 whole entry, the tested form may be a part): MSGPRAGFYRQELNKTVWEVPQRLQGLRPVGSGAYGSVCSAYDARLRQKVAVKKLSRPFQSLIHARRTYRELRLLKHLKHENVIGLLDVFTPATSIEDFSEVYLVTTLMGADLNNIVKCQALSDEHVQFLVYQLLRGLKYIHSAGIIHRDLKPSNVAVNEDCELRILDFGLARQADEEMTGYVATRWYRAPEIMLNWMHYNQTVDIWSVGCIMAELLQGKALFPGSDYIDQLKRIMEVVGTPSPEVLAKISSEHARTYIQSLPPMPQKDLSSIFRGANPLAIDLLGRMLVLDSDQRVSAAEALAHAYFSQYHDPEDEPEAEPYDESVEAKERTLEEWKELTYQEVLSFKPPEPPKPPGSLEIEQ

The pIC50 is −log10 of the IC50, conventionally taken in molar units. For orientation: GI50 means the concentration at which growth is held to half of that of the control. The term MRT inf denotes the average time that molecules of a dose stay in the body. Broadly, the pEC50 is the EC50 on a negative log10 scale, so that one unit is a factor of ten. As for `COCCN[C@H]1CC[C@H](Nc2cc(-c3csc(NCC4(C#N)CCOCC4)n3)c(Cl)cn2)CC1`, the Activity in data set [1] stood at 91%; in [2], 97%; in data set [3] it was 66%; in data set [4], 99%; in [5] it was 93%; in data set [6], 77%. Further, the Activity in [7] was 85%; in [8] it was 86%; in data set [10], 91%; in data set [11], 99%; in data set [12] it was 9.9%; in data set [13] it was 75%. In addition, the Activity came out at 100% in data set [14], 100% in data set [15], 100% in data set [18] and 89% in data set [19]. The pIC50 on CDK3/Cyclin E is less than 5.00. In the data set with A-431, the concentration for 50% growth inhibition (GI50) was 19 nM. Moreover, in the data set with MV4-11, the outcome was inactive. The mean residence time (MRT inf) in data set [9] turned out to be 29.2 h. The negative logarithm of the EC50 (pEC50) in data set [16] was greater than 7.00. Besides, the inhibition result in data set [16] is “Dose-dependent effect”. Besides, the inhibition entry in data set [17] was “inactive”.

Source of the values: ChEMBL document CHEMBL4261600 (Eur J Med Chem, 2018).
